Values after ≈ are worked out from the molar mass of the structure shown. Active and inactive are the calls of the source. The rule behind the calls is not given here.
Experiments:
Naegleria fowleri [1] = assay: Antiparasitic activity against Naegleria fowleri ATCC 30215 trophozoites after 4 days; type: functional; conditions: ATCC 30215, 96 h, read-out: MIC100
Mus musculus [2] = assay: Blood urea nitrogen level in BALB/c mouse serum at 10 mg/kg, ip; type: ADME, organism-based; parameters: dose 10 mg/kg, route intraperitoneal; conditions: in vivo
How it was run: (§1)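 Renal toxicity check: BALB/c mice given drug i.p. at 5, 10, 20 or 50 mg/kg (saline vehicle), or saline as negative control. Blood collected once daily for 3 days. Serum blood urea nitrogen measured on a clinical chemical analyzer.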

Naegleria fowleri [3] = assay: Antiparasitic activity against Naegleria fowleri ATCC 30215 trophozoites infected in BALB/c mouse assessed as mean time to death at 10 mg/kg, ip administered on days 3, 7 and 11 postinfection; type: functional, ATCC30215; conditions: route intraperitoneal
How it was run: (§2)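 Female BALB/c mice, 7 weeks old, were infected intranasally under secobarbital anaesthesia with 10^4 trophozoites grown 3 days in Nelson's medium at 37°C. Drug was dissolved in saline and given as 100 µl intraperitoneally, starting day 3; controls received saline; 20 mice per group. Deaths were recorded daily for 1 month and mean time to death computed per group. Cause of death was confirmed by brain-tissue culture.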

Mus musculus [4] = assay: Blood urea nitrogen level in BALB/c mouse serum at 5 mg/kg, ip; type: ADME, organism-based; parameters: dose 5 mg/kg, route intraperitoneal; conditions: in vivo; how it was run: as §1
Mus musculus [5] = assay: Blood urea nitrogen level in BALB/c mouse serum at 20 mg/kg, ip; type: ADME, organism-based; parameters: dose 20 mg/kg, route intraperitoneal; conditions: in vivo; how it was run: as §1
Naegleria fowleri [6] = assay: Antiparasitic activity against Naegleria fowleri ATCC 30215 trophozoites after 2 days; type: functional; conditions: ATCC 30215, 48 h, read-out: MIC100
Naegleria fowleri [7] = assay: Antiparasitic activity against Naegleria fowleri ATCC 30215 trophozoites assessed as inhibition of amoeba proliferation at 0.39 ug/ml on day 2; type: functional; conditions: ATCC 30215, 48 h
How it was run: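 Viable amoebae counted by hemacytometer with trypan blue on day 2, with light-microscope morphology. Triplicate wells, at least three repeats.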

Naegleria fowleri [8] = assay: Antiparasitic activity against Naegleria fowleri ATCC 30215 trophozoites at 25 ug/ml on day 6 by LDH release assay; type: functional
How it was run: (§3)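 Supernatant sampled on days 2, 4, 6, mixed with CytoTox96 reagent for 30 min at room temperature, stopped, A490 read. Cytotoxicity % = (sample − spontaneous)/(maximum − spontaneous) ×100. Means ± SE of three experiments in triplicate.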

Naegleria fowleri [9] = assay: Antiparasitic activity against Naegleria fowleri ATCC 30215 trophozoites infected in BALB/c mouse assessed as mouse survival at 10 mg/kg, ip administered on days 3, 7 and 11 postinfection; type: functional, ATCC30215; conditions: route intraperitoneal; how it was run: as §2
Naegleria fowleri [10] = assay: Antiparasitic activity against Naegleria fowleri ATCC 30215 trophozoites at >1.56 ug/ml on day 4 by LDH release assay; type: functional; how it was run: as §3
Naegleria fowleri [11] = assay: Antiparasitic activity against Naegleria fowleri ATCC 30215 trophozoites after 6 days; type: functional; conditions: ATCC 30215, 144 h, read-out: MIC100
Naegleria fowleri [12] = assay: Antiparasitic activity against Naegleria fowleri ATCC 30215 trophozoites at 100 ug/ml on day 4 by LDH release assay; type: functional; how it was run: as §3
Naegleria fowleri [13] = assay: Antiparasitic activity against Naegleria fowleri ATCC 30215 trophozoites infected in BALB/c mouse assessed as mean time to death at 20 mg/kg, ip administered on days 3, 7 and 11 postinfection; type: functional, ATCC30215; conditions: route intraperitoneal; how it was run: as §2
Naegleria fowleri [14] = assay: Antiparasitic activity against Naegleria fowleri ATCC 30215 trophozoites infected in BALB/c mouse brain by histopathology analysis; type: functional, organism-based; conditions: ATCC30215
How it was run: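 Female BALB/c mice, 7 weeks old, infected intranasally under secobarbital with 10^4 trophozoites grown 3 days in Nelson's medium at 37°C. Drugs given i.p. in saline on days 3, 7, 11. Brains of dead mice or mice surviving 1 month fixed in 10% neutral buffered formalin, paraffin-embedded, H&E-stained and examined by light microscopy. 20 mice/group.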

Mus musculus [15] = assay: Renal toxicity in BALB/c mouse assessed as necrosis in kidney cortex at 20 mg/kg, ip by histopathological analysis; type: organism-based; parameters: dose 20 mg/kg, route intraperitoneal; conditions: in vivo
Mus musculus [16] = assay: Renal toxicity in BALB/c mouse assessed as degeneration of renal tubules at 20 mg/kg, ip by histopathological analysis; type: organism-based; parameters: dose 20 mg/kg, route intraperitoneal; conditions: in vivo
Naegleria fowleri [17] = assay: Antiparasitic activity against Naegleria fowleri ATCC 30215 trophozoites infected in BALB/c mouse assessed as mouse survival at 20 mg/kg, ip administered on days 3 and 7 postinfection; type: functional, ATCC30215; conditions: route intraperitoneal; how it was run: as §2
Naegleria fowleri [18] = assay: Antiparasitic activity against Naegleria fowleri ATCC 30215 trophozoites infected in BALB/c mouse assessed as mouse survival at 20 mg/kg, ip administered on days 3, 7 and 11 postinfection; type: functional, ATCC30215; conditions: route intraperitoneal; how it was run: as §2
Mus musculus [19] = assay: Blood urea nitrogen level in BALB/c mouse serum at 50 mg/kg, ip; type: ADME, organism-based; parameters: dose 50 mg/kg, route intraperitoneal; conditions: in vivo; how it was run: as §1
[20] = Hepatotoxicity in BALB/c mouse hepatocytes assessed as change in cell morphology at 20 mg/kg, ip by histopathological analysis; type: toxicity, organism-based, Hepatocyte; parameters: dose 20 mg/kg, route intraperitoneal
How it was run: (§4)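 Toxicity histology: BALB/c mice dosed i.p. at 20 mg/kg in saline. Liver and kidney fixed in 10% neutral buffered formalin, paraffin-embedded, H&E-stained, and complete cross-sections examined by light microscopy (×100, ×400) for hepatocyte and renal cortical tubule size and shape.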

Mus musculus [21] = assay: Renal toxicity in BALB/c mouse assessed as change in renal cortical tubule morphology at 20 mg/kg, ip by histopathological analysis; type: organism-based; parameters: dose 20 mg/kg, route intraperitoneal; conditions: in vivo; how it was run: as §4
Naegleria fowleri [22] = assay: Antiparasitic activity against Naegleria fowleri ATCC 30215 trophozoites at 50 ug/ml on day 2 by LDH release assay; type: functional; how it was run: as §3
Naegleria fowleri [23] = assay: Antiparasitic activity against Naegleria fowleri ATCC 30215 trophozoites at 3.125 ug/ml on day 2 by LDH release assay; type: functional; how it was run: as §3
Naegleria fowleri [24] = assay: Antiparasitic activity against Naegleria fowleri ATCC 30215 trophozoites at 50 ug/ml on day 6 by LDH release assay; type: functional; how it was run: as §3
Naegleria fowleri [25] = assay: Antiparasitic activity against Naegleria fowleri ATCC 30215 trophozoites at 100 ug/ml on day 2 by LDH release assay; type: functional; how it was run: as §3
Naegleria fowleri [26] = assay: Antiparasitic activity against Naegleria fowleri ATCC 30215 trophozoites at 1.56 ug/ml on day 2 by LDH release assay; type: functional; how it was run: as §3
Naegleria fowleri [27] = assay: Antiparasitic activity against Naegleria fowleri ATCC 30215 trophozoites at 12.5 ug/ml on day 2 by LDH release assay; type: functional; how it was run: as §3
Naegleria fowleri [28] = assay: Antiparasitic activity against Naegleria fowleri ATCC 30215 trophozoites at 25 ug/ml on day 2 by LDH release assay; type: functional; how it was run: as §3
Naegleria fowleri [29] = assay: Antiparasitic activity against Naegleria fowleri ATCC 30215 trophozoites at 6.25 ug/ml on day 2 by LDH release assay; type: functional; how it was run: as §3

Row | Structure (SMILES) | MIC (Naegleria fowleri [1]) | Activity (Mus musculus [2]) | Activity (Mus musculus [5]) | MIC (Naegleria fowleri [6]) | Activity (Naegleria fowleri [8]) | MIC (Naegleria fowleri [11]) | Activity (Naegleria fowleri [17]) | Activity (Naegleria fowleri [18]) | Activity (Mus musculus [19]) | other results
1 | C[C@@H]1[C@H](O)[C@@H](C)/C=C/C=C/C=C/C=C/C=C/C=C/C=C/[C@H](O[C@@H]2O[C@H](C)[C@@H](O)[C@H](N)[C@@H]2O)C[C@@H]2O[C@](O)(C[C@@H](O)C[C@@H](O)[C@H](O)CC[C@@H](O)C[C@@H](O)CC(=O)O[C@H]1C)C[C@H](O)[C@H]2C(=O)O [AMPHOTERICIN B] | 0.78 µg/mL (≈ 0.844 µM) | 38.6 mg/dL | 44.1 mg/dL | 0.78 µg/mL (≈ 0.844 µM) | 99.5% | 0.78 µg/mL (≈ 0.844 µM) | – | – | – | Time (Naegleria fowleri [3]): 17.3 days; Activity (Mus musculus [4]): 27.4 mg/dL; inhibition at 0.39 µg/mL (Naegleria fowleri [7]): 100%; Activity (Naegleria fowleri [9]): 40%; Activity (Naegleria fowleri [10]): >50%
2 | CN(C)CCCN1c2ccccc2Sc2ccc(Cl)cc21 [CHLORPROMAZINE] | 12.5 µg/mL (≈ 39.2 µM) | 36.3 mg/dL | 38.4 mg/dL | 12.5 µg/mL (≈ 39.2 µM) | 64.4% | 12.5 µg/mL (≈ 39.2 µM) | 35% | 75% | 57.5 mg/dL | Activity (Naegleria fowleri [12]): 69.1%; Time (Naegleria fowleri [13]): 17.2 days; Activity (Naegleria fowleri [14]): Active; Activity (Mus musculus [15]): Non-toxic; Activity (Mus musculus [16]): Non-toxic; Activity [20]: Non-toxic; Activity (Mus musculus [21]): Non-toxic
3 | CCCCCCCCCCCCCCCCOP(=O)([O-])OCC[N+](C)(C)C [MILTEFOSINE] | 25 µg/mL (≈ 61.3 µM) | 29.6 mg/dL | 34.6 mg/dL | 25 µg/mL (≈ 61.3 µM) | – | 25 µg/mL (≈ 61.3 µM) | 20% | 55% | 82.4 mg/dL | Activity (Naegleria fowleri [22]): <30%; Activity (Naegleria fowleri [23]): <30%; Activity (Naegleria fowleri [24]): 79.3%; Activity (Naegleria fowleri [25]): <30%; Activity (Naegleria fowleri [26]): <30%; Activity (Naegleria fowleri [27]): <30%; Activity (Naegleria fowleri [28]): <30%; Activity (Naegleria fowleri [29]): <30%
